In the array DNA melting data of Ke et al. (doi:10.1101/2024.01.08.574731):

What was measured:
[1] = folding enthalpy; higher = less favourable; fluorescence melt of hairpins on a sequencing array, two-state fit; details: sodium 0.088 M
Summary of the method: (§1)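 Hairpins were imaged by Cy3 fluorescence on a sequenced MiSeq flow cell with annealed Cy3 and quencher oligos, in 50 mM Na-HEPES pH 8.0, 25 mM NaCl, in 2.5 °C steps up to 60 °C. Bootstrapped two-state fits of normalised signals gave melting temperature and folding enthalpy. Four replicates were combined by inverse variance, and fitted temperatures were raised by 9.35 °C to match UV melts.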

[2] = melting temperature; fluorescence melt of hairpins on a sequencing array, two-state fit, raised by 9.35 °C to match UV melts; details: sodium 0.088 M
Summary of the method: as §1

Row | Sequence | folding enthalpy [1] | Tm [2]
1 | GAAGAGCCGAAAGGCTTC (((..(((....)))))) | -9.43 kcal/mol | 31.6 °C
2 | GCGAGCGGAAACGCCCGC (((.(((....))).))) | -35.4 kcal/mol | 58.4 °C
3 | GATCTAGGGTTAGATC ((((((....)))))) | -28.4 kcal/mol | 37.4 °C
4 | GATCACAGCCGTGATC ((((((....)))))) | -44.6 kcal/mol | 57.8 °C
5 | GCCTTACCGAAAGGTGGC (((..(((....)))))) | -23.6 kcal/mol | 48.8 °C
6 | GATCTTTCTGAAGATC ((((((....)))))) | -36 kcal/mol | 45.2 °C
7 | GATCCAAGTATGGATC ((((((....)))))) | -36.5 kcal/mol | 50.3 °C
8 | GGGGTACGAAAGTATCCC (((.(((....))).))) | -33.5 kcal/mol | 58 °C
9 | GTTTACCGAAAGGTCAAC (((.(((....))).))) | -24.8 kcal/mol | 39.1 °C
10 | CCTAGGAAACTAGG (((((....))))) | -25.4 kcal/mol | 41.2 °C
11 | GCGAAACTTCGC ((((....)))) | -19.9 kcal/mol | 51.1 °C
12 | GATCACGAAAGTGTCATC ((((((....)))..))) | -13.8 kcal/mol | 31.5 °C
13 | GGAGCTGGAAACGGCTCC (((((.(....).))))) | -48.2 kcal/mol | 59.9 °C
14 | GTATCAGGAAACTGATAC (((((((....))))))) | -39.3 kcal/mol | 54.6 °C
15 | GCCGGGGGAAACCCCAGC ((.((((....)))).)) | -21.2 kcal/mol | 50.3 °C
16 | GCTGAACGAAAGTTAAGC (((.(((....))).))) | -31.4 kcal/mol | 50.6 °C
17 | GGGCTTGCGAAAGCACCC (((..(((....)))))) | -15.8 kcal/mol | 45.6 °C
18 | GCAGGGCGAAAGCAGTGC (((..((....))..))) | -18.3 kcal/mol | 56.7 °C
19 | GTGTAAGGAAACTCACAC ((((.((....)).)))) | -16.9 kcal/mol | 32.8 °C
20 | GAAGTCGGAAACGGCTTC ((((.((....)).)))) | -39.7 kcal/mol | 54.5 °C
21 | GCGGCGCGAAAGCCCGGC ((.(.((....)).).)) | -14.6 kcal/mol | 59.8 °C
22 | CGGCACCGGAAACGGCCG (((..(((....)))))) | -29.1 kcal/mol | 49.2 °C
23 | GGTCCACGAAAGTGACC (((.(((....)))))) | -24.4 kcal/mol | 52.5 °C

Row | Sequence | folding enthalpy [1] | Tm [2]
24 | GTAGGTGGAAACACCTGC (.(((((....))))).) | -18.5 kcal/mol | 53.4 °C
25 | GAGGCCGAAAGGCGACTC ((((((....)))..))) | -12.7 kcal/mol | 44.7 °C
26 | GCGTCGGGACGC ((((....)))) | -20.2 kcal/mol | 66 °C
27 | GAGAATGGAAACGTTCTC (((((.(....).))))) | -33.9 kcal/mol | 42.9 °C
28 | GCCTCCGAAAGGACCGGC ((((((....)))..))) | -25 kcal/mol | 43.1 °C
29 | GCGACCAATCGC ((((....)))) | -23.6 kcal/mol | 44 °C
30 | GAGCCCGAAAGGGACCTC ((((((....)))..))) | -15.6 kcal/mol | 45 °C
31 | GGTTATGGAAACGTAACC (((((.(....).))))) | -40.6 kcal/mol | 45.8 °C
32 | GATCGCATACGCGATC ((((((....)))))) | -36.1 kcal/mol | 69.3 °C
33 | GTACGCGAAAGCGGCTAC ((((((....)))..))) | -10.4 kcal/mol | 42.1 °C
34 | GCGTGGCGAAAGCGAAGC ((.(.((....)).).)) | -16.9 kcal/mol | 50.5 °C
35 | GCACCCCGAAAGGGTTGC (((.(((....))).))) | -34.8 kcal/mol | 55.1 °C
36 | GATCGACGAAAGTCCATC (((.(((....))).))) | -15.5 kcal/mol | 30 °C
37 | GGTATCGAAAGATCGACC ((((((....)))..))) | -16.9 kcal/mol | 27.8 °C
38 | GGTCACGAAAGTGGGACC ((((((....)))..))) | -23.4 kcal/mol | 48 °C
39 | GATGGAGGAAACTCTATC (((.(((....))).))) | -24.4 kcal/mol | 37.8 °C
40 | GCCCTGCGAAAGCGGAGC ((.(.((....)).).)) | -15.5 kcal/mol | 51.5 °C
41 | GATCTATGGGTAGATC ((((((....)))))) | -33.2 kcal/mol | 45.6 °C
42 | GAGTCACGAAAGTGCTC (((.(((....)))))) | -23.8 kcal/mol | 48.6 °C
43 | GCAACTGGAAACGGTTGC (((((.(....).))))) | -45.2 kcal/mol | 54.2 °C
44 | GCTCTCGAAAGAGGAGC ((((((....))).))) | -29.2 kcal/mol | 50.6 °C
45 | GATCGAATGCTCGATC ((((((....)))))) | -49.6 kcal/mol | 49.9 °C
46 | GAGCGCGAAAGCGCCTC ((((((....))).))) | -7.59 kcal/mol | 58.1 °C

Row | Sequence | folding enthalpy [1] | Tm [2]
47 | GACGACGAAAGTCGTGTC ((((((....)))..))) | -10.5 kcal/mol | 59.9 °C
48 | GCAAGCGAAAGCTGATGC ((((((....)))..))) | -16.3 kcal/mol | 45.7 °C
49 | GAGCACGAAAGTGGGCTC ((((((....)))..))) | -23.5 kcal/mol | 54.7 °C
50 | GCCCTGGCGAAAGCCGGC (((..(((....)))))) | -11.1 kcal/mol | 52 °C
51 | GGGGGCGGAAACGTCCCC ((((.((....)).)))) | -22.5 kcal/mol | 67.4 °C
52 | GACTCCGGAAACGGAGCC (.(((((....))))).) | -13.6 kcal/mol | 50.5 °C
53 | GCGGGGCGAAAGCTCGGC ((.(.((....)).).)) | -16.4 kcal/mol | 56.3 °C
54 | GATCAATTGTTTGATC ((((((....)))))) | -35.9 kcal/mol | 46.1 °C
55 | GATCCTCACAGGATC ((((((...)))))) | -27.2 kcal/mol | 54 °C
56 | CGCCGGCGGAAACGCGCG (((..(((....)))))) | -21.1 kcal/mol | 51.5 °C
57 | GATCATGGCTATGATC ((((((....)))))) | -40.6 kcal/mol | 53.7 °C
58 | GAAGCGAAAGCTTC (((((....))))) | -25.7 kcal/mol | 68.1 °C
59 | GTTACCGAAAGGTACAAC ((((((....)))..))) | -10.9 kcal/mol | 31.2 °C
60 | GGGCAAACGAAAGTTCCC (((..(((....)))))) | -19.5 kcal/mol | 35.6 °C
61 | GGACGAGGAAACTCGCCC ((.((((....)))).)) | -23.3 kcal/mol | 51.7 °C
62 | GATCACGGCGTGATC ((((((...)))))) | -38 kcal/mol | 61.3 °C
63 | GAATAGCCGAAAGGCTTC (((..(((....)))))) | -7.5 kcal/mol | 25.5 °C
64 | GTTGTCGAAAGACGGAAC ((((((....)))..))) | -10.3 kcal/mol | 31.3 °C
65 | TCGGTGAAAACCGA (((((....))))) | -17.7 kcal/mol | 53 °C
66 | GAAGGTGGAAACACCTCC (.(((((....))))).) | -12.3 kcal/mol | 40.8 °C
67 | GCAACTCGAAAGAGCTGC (((.(((....))).))) | -46.6 kcal/mol | 52.3 °C
68 | GGTCACCGAAAGGTCACC (((.(((....))).))) | -25.6 kcal/mol | 43.9 °C
69 | GATCGCTACCGCGATC ((((((....)))))) | -35.1 kcal/mol | 68.2 °C

Row | Sequence | folding enthalpy [1] | Tm [2]
70 | GATGGCCGAAAGGCATC (((.(((....)))))) | -14.6 kcal/mol | 49.9 °C
71 | GCTCCAGCGAAAGCTAGC (((..(((....)))))) | -8.7 kcal/mol | 34 °C
72 | GACTCAACGAAAGTTGTC (((..(((....)))))) | -10.2 kcal/mol | 29.9 °C
73 | ATCCCGAAAGGGAT (((((....))))) | -29.1 kcal/mol | 60.9 °C
74 | GTGCATGGAAACACGCAC ((((.((....)).)))) | -34.6 kcal/mol | 47.7 °C
75 | GTACGCCGAAAGGCTTAC (((.(((....))).))) | -21.5 kcal/mol | 46.3 °C
76 | TAACTGAAAAGTTA (((((....))))) | -9.74 kcal/mol | 29.4 °C
77 | GGAGGCGGAAACGCCCCC ((.((((....)))).)) | -14.8 kcal/mol | 56.4 °C
78 | GAGCTAGGAAACTAACTC (((.(((....))).))) | -19.9 kcal/mol | 30.4 °C
79 | GGAAACGAAAGTTTATCC ((((((....)))..))) | -12.3 kcal/mol | 25.6 °C
80 | GGAGACCCGAAAGGGTCC (((..(((....)))))) | -7.91 kcal/mol | 47.6 °C
81 | GTAGTCGAAAGACTCTAC ((((((....)))..))) | -12.8 kcal/mol | 36.2 °C
82 | GCGTTCGAAAGAAACCGC ((((((....)))..))) | -25.2 kcal/mol | 36.9 °C
83 | GATGATGGAAACACCATC ((((.((....)).)))) | -20.8 kcal/mol | 38.6 °C
84 | TGCAAGAAATTGCA (((((....))))) | -17.6 kcal/mol | 39.7 °C
85 | GGCCAGCGAAAGCTTGCC (((.(((....))).))) | -50.7 kcal/mol | 55.5 °C
86 | GACGTGCGAAAGCAGGTC (((.(((....))).))) | -36.2 kcal/mol | 62.4 °C
87 | GCCAGCGAAAGCTTAGGC ((((((....)))..))) | -27.3 kcal/mol | 52 °C
88 | GATCTTCTAAAGATC ((((((...)))))) | -30.9 kcal/mol | 42.9 °C
89 | GGCGGCGAAAGCCGCGCC ((((((....)))..))) | -6.34 kcal/mol | 68 °C
90 | GCGGGAGGAAACTCCCAC (.(((((....))))).) | -13.7 kcal/mol | 48.7 °C
91 | GCGTGGCGAAAGCTATGC ((.(.((....)).).)) | -31.4 kcal/mol | 52.5 °C
92 | GACTTCCGAAAGGAGTC (((.(((....)))))) | -24.8 kcal/mol | 46.4 °C
